3 compounds from ChEMBL document CHEMBL1275544, “Effect of therapeutic chemical agents in vitro and on experimental meningoencephalitis due to Naegleria fowleri” (Antimicrob Agents Chemother, 2008) can be followed below.

The subject of data set [1] is Naegleria fowleri. In words: Antiparasitic activity against Naegleria fowleri ATCC 30215 trophozoites infected in BALB/c mouse assessed as mean time to death at 10 mg/kg, ip administered on days 3, 7 and 11 postinfection. Format: functional, ATCC30215. The following applies: route intraperitoneal. The method, boiled down:
(§1)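 Female BALB/c mice, 7 weeks old, were infected intranasally under secobarbital anaesthesia with 10^4 trophozoites grown 3 days in Nelson's medium at 37°C. Drug was dissolved in saline and given as 100 µl intraperitoneally, starting day 3; controls received saline; 20 mice per group. Deaths were recorded daily for 1 month and mean time to death computed per group. Cause of death was confirmed by brain-tissue culture.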

Data set [2] concerns Naegleria fowleri. In words: Antiparasitic activity against Naegleria fowleri ATCC 30215 trophozoites after 2 days. The data set is classed as functional. Particulars: ATCC 30215, 48 h, read-out: MIC100.
The test system of data set [3] is Naegleria fowleri. The data set is described as follows: Antiparasitic activity against Naegleria fowleri ATCC 30215 trophozoites assessed as inhibition of amoeba proliferation at 0.39 ug/ml on day 2. The data set is classed as functional. Particulars: ATCC 30215, 48 h. The method in brief:
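Viable amoebae counted by hemacytometer with trypan blue on day 2, with light-microscope morphology. Triplicate wells, at least three repeats.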

In data set [4] the test system is Naegleria fowleri. The data set is described as follows: Antiparasitic activity against Naegleria fowleri ATCC 30215 trophozoites at >1.56 ug/ml on day 4 by LDH release assay. The data set is classed as functional. The method in brief:
(§2)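 Supernatant sampled on days 2, 4, 6, mixed with CytoTox96 reagent for 30 min at room temperature, stopped, A490 read. Cytotoxicity % = (sample − spontaneous)/(maximum − spontaneous) ×100. Means ± SE of three experiments in triplicate.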

Data set [5] concerns Naegleria fowleri. In words: Antiparasitic activity against Naegleria fowleri ATCC 30215 trophozoites infected in BALB/c mouse assessed as mouse survival at 10 mg/kg, ip administered on days 3, 7 and 11 postinfection. Format: functional, ATCC30215. The following applies: route intraperitoneal. The method, boiled down: as §1
Data set [6] deals with Naegleria fowleri. In words: Antiparasitic activity against Naegleria fowleri ATCC 30215 trophozoites after 4 days. Format: functional. The following applies: ATCC 30215, 96 h, read-out: MIC100.
The subject of data set [7] is Mus musculus. In words: Blood urea nitrogen level in BALB/c mouse serum at 5 mg/kg, ip. Format: ADME, organism-based. The arrangement: dose 5 mg/kg, route intraperitoneal. Particulars: in vivo. The method in brief: (§3)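 Renal toxicity check: BALB/c mice given drug i.p. at 5, 10, 20 or 50 mg/kg (saline vehicle), or saline as negative control. Blood collected once daily for 3 days. Serum blood urea nitrogen measured on a clinical chemical analyzer.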

The subject of data set [8] is Mus musculus. The data set is described as follows: Blood urea nitrogen level in BALB/c mouse serum at 10 mg/kg, ip. Format: ADME, organism-based. The arrangement: dose 10 mg/kg, route intraperitoneal. The following applies: in vivo. The method in brief:
as §3

The test system of data set [9] is Mus musculus. In words: Blood urea nitrogen level in BALB/c mouse serum at 20 mg/kg, ip. Format: ADME, organism-based. The arrangement: dose 20 mg/kg, route intraperitoneal. The following applies: in vivo. The method in brief: as §3
For data set [10], the system named is Naegleria fowleri. The data set is described as follows: Antiparasitic activity against Naegleria fowleri ATCC 30215 trophozoites at 25 ug/ml on day 6 by LDH release assay. Format: functional. The method, boiled down:
as §2

Data set [11] concerns Naegleria fowleri. The data set is described as follows: Antiparasitic activity against Naegleria fowleri ATCC 30215 trophozoites after 6 days. Format: functional. The following applies: ATCC 30215, 144 h, read-out: MIC100.
The subject of data set [12] is Mus musculus. In words: Blood urea nitrogen level in BALB/c mouse serum at 50 mg/kg, ip. The data set is classed as ADME, organism-based. Details: dose 50 mg/kg, route intraperitoneal. Particulars: in vivo. The method in brief:
as §3

The subject of data set [13] is Naegleria fowleri. The data set is described as follows: Antiparasitic activity against Naegleria fowleri ATCC 30215 trophozoites infected in BALB/c mouse brain by histopathology analysis. The data set is classed as functional, organism-based. The following applies: ATCC30215. The method in brief:
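Female BALB/c mice, 7 weeks old, infected intranasally under secobarbital with 10^4 trophozoites grown 3 days in Nelson's medium at 37°C. Drugs given i.p. in saline on days 3, 7, 11. Brains of dead mice or mice surviving 1 month fixed in 10% neutral buffered formalin, paraffin-embedded, H&E-stained and examined by light microscopy. 20 mice/group.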

Data set [14] can be described thus: Hepatotoxicity in BALB/c mouse hepatocytes assessed as change in cell morphology at 20 mg/kg, ip by histopathological analysis. Format: toxicity, organism-based, Hepatocyte. Details: dose 20 mg/kg, route intraperitoneal. The method, boiled down:
(§4)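 Toxicity histology: BALB/c mice dosed i.p. at 20 mg/kg in saline. Liver and kidney fixed in 10% neutral buffered formalin, paraffin-embedded, H&E-stained, and complete cross-sections examined by light microscopy (×100, ×400) for hepatocyte and renal cortical tubule size and shape.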

Data set [15] deals with Mus musculus. In words: Renal toxicity in BALB/c mouse assessed as degeneration of renal tubules at 20 mg/kg, ip by histopathological analysis. Details: dose 20 mg/kg, route intraperitoneal. Particulars: in vivo. Format: organism-based.
Data set [16] relates to Mus musculus. The data set is described as follows: Renal toxicity in BALB/c mouse assessed as change in renal cortical tubule morphology at 20 mg/kg, ip by histopathological analysis. Format: organism-based. Details: dose 20 mg/kg, route intraperitoneal. The following applies: in vivo. The method in brief:
as §4

The test system of data set [17] is Naegleria fowleri. In words: Antiparasitic activity against Naegleria fowleri ATCC 30215 trophozoites infected in BALB/c mouse assessed as mean time to death at 20 mg/kg, ip administered on days 3, 7 and 11 postinfection. Format: functional, ATCC30215. Particulars: route intraperitoneal. The method, boiled down: as §1
Data set [18] deals with Mus musculus. In words: Renal toxicity in BALB/c mouse assessed as necrosis in kidney cortex at 20 mg/kg, ip by histopathological analysis. The arrangement: dose 20 mg/kg, route intraperitoneal. Particulars: in vivo. Format: organism-based.
Data set [19] deals with Naegleria fowleri. The data set is described as follows: Antiparasitic activity against Naegleria fowleri ATCC 30215 trophozoites at 100 ug/ml on day 4 by LDH release assay. Format: functional. The method, boiled down:
as §2
A general note: Release of lactate dehydrogenase indicates damage to the cell membrane.

The subject of data set [20] is Naegleria fowleri. In words: Antiparasitic activity against Naegleria fowleri ATCC 30215 trophozoites infected in BALB/c mouse assessed as mouse survival at 20 mg/kg, ip administered on days 3 and 7 postinfection. Format: functional, ATCC30215. Particulars: route intraperitoneal. The method in brief: as §1
Data set [21] relates to Naegleria fowleri. The data set is described as follows: Antiparasitic activity against Naegleria fowleri ATCC 30215 trophozoites infected in BALB/c mouse assessed as mouse survival at 20 mg/kg, ip administered on days 3, 7 and 11 postinfection. Format: functional, ATCC30215. The following applies: route intraperitoneal. The method, boiled down:
as §1

In data set [22] the test system is Naegleria fowleri. In words: Antiparasitic activity against Naegleria fowleri ATCC 30215 trophozoites at 25 ug/ml on day 2 by LDH release assay. Format: functional. The method, boiled down:
as §2

The test system of data set [23] is Naegleria fowleri. The data set is described as follows: Antiparasitic activity against Naegleria fowleri ATCC 30215 trophozoites at 3.125 ug/ml on day 2 by LDH release assay. The data set is classed as functional. The method in brief: as §2
Data set [24] deals with Naegleria fowleri. The data set is described as follows: Antiparasitic activity against Naegleria fowleri ATCC 30215 trophozoites at 100 ug/ml on day 2 by LDH release assay. Format: functional. The method, boiled down: as §2
Data set [25] relates to Naegleria fowleri. The data set is described as follows: Antiparasitic activity against Naegleria fowleri ATCC 30215 trophozoites at 1.56 ug/ml on day 2 by LDH release assay. The data set is classed as functional. The method, boiled down:
as §2

Data set [26] relates to Naegleria fowleri. The data set is described as follows: Antiparasitic activity against Naegleria fowleri ATCC 30215 trophozoites at 50 ug/ml on day 6 by LDH release assay. Format: functional. The method in brief: as §2
Data set [27] concerns Naegleria fowleri. The data set is described as follows: Antiparasitic activity against Naegleria fowleri ATCC 30215 trophozoites at 6.25 ug/ml on day 2 by LDH release assay. Format: functional. The method in brief:
as §2

The test system of data set [28] is Naegleria fowleri. The data set is described as follows: Antiparasitic activity against Naegleria fowleri ATCC 30215 trophozoites at 12.5 ug/ml on day 2 by LDH release assay. Format: functional. The method, boiled down: as §2
The subject of data set [29] is Naegleria fowleri. The data set is described as follows: Antiparasitic activity against Naegleria fowleri ATCC 30215 trophozoites at 50 ug/ml on day 2 by LDH release assay. The data set is classed as functional. The method, boiled down:
as §2

Converted amounts (≈) assume the structure as drawn. The source made the active and inactive calls. The rule behind the calls is not given here.

The term inhibition denotes the change of the read-out against control, counted positive when it falls. With `C[C@@H]1[C@H](O)[C@@H](C)/C=C/C=C/C=C/C=C/C=C/C=C/C=C/[C@H](O[C@@H]2O[C@H](C)[C@@H](O)[C@H](N)[C@@H]2O)C[C@@H]2O[C@](O)(C[C@@H](O)C[C@@H](O)[C@H](O)CC[C@@H](O)C[C@@H](O)CC(=O)O[C@H]1C)C[C@H](O)[C@H]2C(=O)O` [AMPHOTERICIN B], in the data set with Naegleria fowleri [1], the Time was 17.3 days. In addition, the MIC in the data set on Naegleria fowleri [2], in the data set with Naegleria fowleri [6] and in the data set on Naegleria fowleri [11] was 0.78 µg/mL (≈ 0.844 µM) throughout. Besides, the inhibition at 0.39 µg/mL in the data set on Naegleria fowleri [3] worked out at 100%. For the same compound, the Activity in the data set on Naegleria fowleri [4] is greater than 50%; in the data set on Naegleria fowleri [5], 40%; in the data set with Mus musculus [7], 27.4 mg/dL; in the data set on Mus musculus [8], 38.6 mg/dL; in the data set on Mus musculus [9] it was 44.1 mg/dL; in the data set with Naegleria fowleri [10] it was 99.5%.

On to `CN(C)CCCN1c2ccccc2Sc2ccc(Cl)cc21` [CHLORPROMAZINE], for which the Activity in the data set on Mus musculus [12] was 57.5 mg/dL; in data set [14] it was “Non-toxic”; in the data set with Mus musculus [8], 36.3 mg/dL; in the data set on Mus musculus [15] it was “Non-toxic”; in the data set with Mus musculus [16] it was “Non-toxic”; with Mus musculus [9], 38.4 mg/dL. The Activity is recorded as 64.4% in the data set with Naegleria fowleri [10]; “Non-toxic” in the data set on Mus musculus [18]; 69.1% with Naegleria fowleri [19]; 35% in the data set on Naegleria fowleri [20]; 75% in the data set on Naegleria fowleri [21]. Besides, in the data set with Naegleria fowleri [13], the result was Active. Also, the MIC in the data set on Naegleria fowleri [2], with Naegleria fowleri [6] and with Naegleria fowleri [11] was 12.5 µg/mL (≈ 39.2 µM) throughout. In the data set on Naegleria fowleri [17], the Time was found to be 17.2 days.

On to `CCCCCCCCCCCCCCCCOP(=O)([O-])OCC[N+](C)(C)C` [MILTEFOSINE], for which the Activity is less than 30% in the data set on Naegleria fowleri [22]; 82.4 mg/dL in the data set with Mus musculus [12]; less than 30% in the data set on Naegleria fowleri [23]; 29.6 mg/dL in the data set on Mus musculus [8]; less than 30% with Naegleria fowleri [24]; 34.6 mg/dL with Mus musculus [9]. The Activity was less than 30% with Naegleria fowleri [25]; 79.3% in the data set on Naegleria fowleri [26]; 20% in the data set with Naegleria fowleri [20]; less than 30% in the data set on Naegleria fowleri [27]; 55% with Naegleria fowleri [21]; less than 30% with Naegleria fowleri [28]. Moreover, in the data set with Naegleria fowleri [29], the Activity is less than 30%. Also, the MIC in the data set on Naegleria fowleri [2], in the data set with Naegleria fowleri [6] and in the data set with Naegleria fowleri [11] was 25 µg/mL (≈ 61.3 µM) each time.
